Laboratory results reported in ChEMBL document CHEMBL1141824, “The antiproliferative effect of acridone alkaloids on several cancer cell lines” (J Nat Prod, 1999).
pIC50: −log10 of the molar value.

Columns and labels:
Assay type in all cases: functional, cell-based
CCRF-HSB-2 = test: Antiproliferative activity against human CCRF-HSB-2 cells after 3 days by alamar blue assay; details: CCRF-HSB-2, 72 h
How it was run: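 Suspension line maintained in RPMI1640 with 10% FBS. 10⁴ cells per well were preincubated 24 h, then mixed with an equal volume of serially diluted samples (DMSO up to 0.4%) and exposed for 3 days. Staining was alamar Blue for 24 h. Growth was expressed as % of untreated control from blank-subtracted A570−A595. Triplicate points.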

TGBC11TKB = test: Antiproliferative activity against human TGBC11TKB cells after 3 days by alamar blue assay; details: 72 h
How it was run: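 TGBC11TKB, a lymph-node-metastasized gastric cancer line, was grown in DMEM with 5% FBS. 2×10^3 cells per well were plated, grown 24 h, then given medium with serial dilutions (final DMSO ≤0.4%) for 3 days. alamar Blue was then added for 6 h. Read-out was blank-corrected A570−A595 as % of untreated control, in triplicate.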

B16 = test: Antiproliferative activity against mouse B16 cells after 3 days by alamar blue assay; details: B16, 72 h
How it was run: (§1)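 Cells kept in DMEM with 10% heat-inactivated FBS. 2×10^3 cells per well were grown 24 h, then an equal volume of medium with serial sample dilutions was added (DMSO ≤0.4%). After 3 days, alamar Blue was added for 6 h. Proliferation was taken as blank-corrected (A570−A595) as % of untreated growth control. Triplicates.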

A549 = test: Antiproliferative activity against human A549 cells after 3 days by alamar blue assay; details: A549, 72 h; how it was run: as §1

| Compound | pIC50 (CCRF-HSB-2) | pIC50 (TGBC11TKB) | pIC50 (B16) | pIC50 (A549) |
| --- | --- | --- | --- | --- |
| CC(C)=CCc1c(O)cc(O)c2c(=O)c3ccccc3n(C)c12 [GLYCOCITRINE II] | < 4.40 | < 4.40 | < 4.40 | < 4.40 |
| COc1cc(O)c2c(=O)c3ccc(O)c(OC)c3n(C)c2c1 [CITPRESSINE II] | < 4.40 | < 4.40 | < 4.40 | < 4.40 |
| Cn1c2ccccc2c(=O)c2c(O)cc3c(c21)C=CC(C)(C)O3 [NORACRONYCINE] | < 4.40 | < 4.40 | < 4.40 | < 4.40 |
| CC(C)=CCc1c2c(c3[nH]c4c(O)cccc4c(=O)c3c1O)C=CC(C)(C)O2 [ATALAPHYLLININE] | 5.60 | 5.84 | 5.33 | 5.20 |
| Cn1c2c(O)cccc2c(=O)c2c(O)cc3c(c21)C=CC(C)(C)O3 | 4.63 | 4.79 | < 4.40 | < 4.40 |
| COc1c(O)ccc2c(=O)c3c(O)cc4c(c3n(C)c12)C=CC(C)(C)O4 [CITRACRIDONE I] | < 4.40 | < 4.40 | < 4.40 | < 4.40 |
| COc1cc(O)c2c(=O)c3cccc(O)c3n(C)c2c1OC [CITRUSININE-I] | < 4.40 | < 4.40 | < 4.40 | < 4.40 |
| CC(C)=CCc1c2c(c3c(c1O)c(=O)c1ccccc1n3C)C=CC(C)(C)O2 | < 4.40 | < 4.40 | < 4.40 | < 4.40 |
| CC1(C)C=Cc2c(cc(O)c3c(=O)c4ccccc4[nH]c23)O1 | 5.51 | 5.68 | 5.30 | 5.20 |
| COc1cc(O)c2c(=O)c3ccc(OC)c(O)c3n(C)c2c1 [GRANDISINE I] | 4.53 | 4.71 | < 4.40 | 4.61 |
| COc1ccc2c(=O)c3c(O)cc4c(c3n(C)c2c1OC)C=CC(C)(C)O4 [CITRACRIDONE II] | < 4.40 | < 4.40 | < 4.40 | < 4.40 |
| COc1cc2c(c3[nH]c4ccccc4c(=O)c13)C=CC(C)(C)O2 | < 4.40 | < 4.40 | < 4.40 | < 4.40 |
| CC1(C)C=Cc2c(cc(O)c3c(=O)c4cccc(O)c4[nH]c23)O1 [ATOLAPHYLLIDINE] | 5.33 | 5.55 | 5.25 | 5.16 |
| COc1cc(O)c2c(=O)c3cccc(O)c3n(C)c2c1CC=C(C)C [GLYCOCITRINE I] | < 4.40 | < 4.40 | < 4.40 | < 4.40 |
| CC(C)=CCc1c2c(c3c(c1O)c(=O)c1cccc(O)c1n3C)C=CC(C)(C)O2 | 5.27 | 5.67 | 5.09 | 5.03 |
